Assay results taken from ChEMBL document CHEMBL1629690, “Development of hexadecyloxypropyl tenofovir (CMX157) for treatment of infection caused by wild-type and nucleoside/nucleotide-resistant HIV” (Antimicrob Agents Chemother, 2010).

Columns and labels:
Type in all cases: cell-based
PBMC = test: Cytotoxicity against PHA/IL-2-stimulated human PBMC after 24 hrs by XTT assay
Outline: (§1)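 Six-concentration growth-inhibition test: 10 to 0.032 μM for the prodrug and TDF, up to 100 μM for TFV, with Triton X-100 run in parallel. Cell lines were split 1:2 the day before and seeded at 5 × 10^3 to 2 × 10^4 cells/well, with adherent lines left overnight. Dendritic cells were derived with GM-CSF/IL-4 for 7 days, then LPS 10 ng/ml for 2 days. Viability was read by XTT.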

[1] = Cytotoxicity against human dendritic cells after 24 hrs by XTT assay; outline: as §1
HeLa = test: Cytotoxicity against human HeLa cells after 24 hrs by XTT assay; outline: as §1
HepG2 = test: Cytotoxicity against human HepG2 cells after 24 hrs by XTT assay; conditions: hepg2, 24 h; outline: as §1
[2] = Cytotoxicity against human ME180 cells after 24 hrs by XTT assay; conditions: me-180, 24 h; outline: as §1
CEM-SS = test: Cytotoxicity against human CEM-SS cells after 24 hrs by XTT assay; outline: as §1
[3] = Cytotoxicity against human HuH7 cells after 24 hrs by XTT assay; conditions: huh-7, 24 h; outline: as §1

Measured: Activity

CC(C)OC(=O)OCOP(=O)(CO[C@H](C)Cn1cnc2c(N)ncnc21)OCOC(=O)OC(C)C.O=C(O)/C=C/C(=O)O [TENOFOVIR DISOPROXIL FUMARATE]
Non-toxic: all assays above
